# According to ChEMBL document CHEMBL3120102, “Structure-based design, synthesis and biological evaluation of novel anthra[1,2-d]imidazole-6,11-dione homologues as potential antitumor agents” (2013):
# Tests used:
# SN12C = assay: Cytotoxicity against human SN12C cells assessed as cell growth at 10 uM after 48 hrs by SRB assay; type: functional; conditions: read-out: Activity
# Method in brief: (§1)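 First stage of the NCI 60 human tumour cell line screen: a single dose is tested against every line. Cell growth is read as cellular protein by sulforhodamine B colorimetry after 48 h of drug exposure, with reference to a time-zero control and to untreated plates.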
# [1] = Cytotoxicity against human UACC257 cells assessed as cell growth at 10 uM after 48 hrs by SRB assay; type: functional; conditions: UACC-257, 48 h, read-out: Activity
# Method in brief: (§2)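 First stage of the NCI 60 human tumour cell line screen, with each compound tested at a single dose of 10. Cellular protein measured by sulforhodamine B colorimetry after 48 h drug exposure. Growth is calculated against a time-zero cell control and against plates not exposed to drug.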
# [2] = Cytotoxicity against human OVCAR5 cells assessed as cell growth at 10 uM after 48 hrs by SRB assay; type: functional; conditions: OVCAR-5, 48 h, read-out: Activity; method in brief: as §1
# NCI-H460 = assay: Cytotoxicity against human NCI-H460 cells assessed as cell growth at 10 uM after 48 hrs by SRB assay; type: functional; conditions: NCI-H460, 48 h, read-out: Activity; method in brief: as §1
# CCRF-CEM = assay: Cytotoxicity against human CCRF-CEM cells assessed as cell growth at 10 uM after 48 hrs by SRB assay; type: functional; conditions: read-out: Activity
# HL-60(TB) = assay: Cytotoxicity against human HL-60(TB) cells assessed as cell growth at 10 uM after 48 hrs by SRB assay; type: functional; conditions: HL-60, 48 h, read-out: Activity
# Method in brief: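 NCI 60-cell panel first-stage screen at a single dose in the HL-60(TB) leukemia line. Cellular protein was measured by sulforhodamine B colorimetry after 48 h of drug exposure. Growth was referenced to a time-zero cell control and to plates not exposed to drug.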
# HCT-116 = assay: Cytotoxicity against human HCT116 cells assessed as cell growth at 10 uM after 48 hrs by SRB assay; type: functional; conditions: HCT-116, 48 h, read-out: Activity
# HCC 2998 = assay: Cytotoxicity against human HCC2998 cells assessed as cell growth at 10 uM after 48 hrs by SRB assay; type: functional; conditions: HCC 2998, 48 h, read-out: Activity
# IGROV-1 = assay: Cytotoxicity against human IGROV1 cells assessed as cell growth at 10 uM after 48 hrs by SRB assay; type: functional; conditions: IGROV-1, 48 h, read-out: Activity
# DU-145 = assay: Cytotoxicity against human DU145 cells assessed as cell growth at 10 uM after 48 hrs by SRB assay; type: functional; conditions: DU-145, 48 h, read-out: Activity
# Method in brief: (§3)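 NCI 60-cell-line screen, first stage: compound at a single dose of […] (unit as printed) for 48 h. Cellular protein was measured by sulforhodamine B colorimetry. Growth was determined using a time-zero cell control and plates not exposed to drug.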
# U-251 = assay: Cytotoxicity against human U251 cells assessed as cell growth at 10 uM after 48 hrs by SRB assay; type: functional; conditions: U-251, 48 h, read-out: Activity; method in brief: as §2
# A498 = assay: Cytotoxicity against human A498 cells assessed as cell growth at 10 uM after 48 hrs by SRB assay; type: functional; conditions: A498, 48 h, read-out: Activity
# MDA-MB-435 = assay: Cytotoxicity against human MDA-MB-435 cells assessed as cell growth at 10 uM after 48 hrs by SRB assay; type: functional; conditions: MDA-MB-435, 48 h, read-out: Activity; method in brief: as §1
# RXF 393 = assay: Cytotoxicity against human RXF393 cells assessed as cell growth at 10 uM after 48 hrs by SRB assay; type: functional; conditions: RXF 393, 48 h, read-out: Activity; method in brief: as §1
# SK-OV-3 = assay: Cytotoxicity against human SKOV3 cells assessed as cell growth at 10 uM after 48 hrs by SRB assay; type: functional; conditions: SK-OV-3, 48 h, read-out: Activity; method in brief: as §1
# [3] = Cytotoxicity against human UO31 cells assessed as cell growth at 10 uM after 48 hrs by SRB assay; type: functional; conditions: UO-31, 48 h, read-out: Activity; method in brief: as §2
# PC-3 = assay: Cytotoxicity against human PC3 cells assessed as cell growth at 10 uM after 48 hrs by SRB assay; type: functional; conditions: PC-3, 48 h, read-out: Activity; method in brief: as §1
# RPMI-8226 = assay: Cytotoxicity against human RPMI8226 cells assessed as cell growth at 10 uM after 48 hrs by SRB assay; type: functional; conditions: RPMI-8226, 48 h, read-out: Activity; method in brief: as §1
# [4] = biological target: Telomerase reverse transcriptase (Homo sapiens) (UniProt O14746); assay: Inhibition of human tert transcriptional activity assessed as SEAP activity at 100 uM after 24 hrs by SEAP reporter assay; parameters: scale not given: the % may be the effect or the level left
# Chain of Telomerase reverse transcriptase (Homo sapiens) (O14746 whole entry): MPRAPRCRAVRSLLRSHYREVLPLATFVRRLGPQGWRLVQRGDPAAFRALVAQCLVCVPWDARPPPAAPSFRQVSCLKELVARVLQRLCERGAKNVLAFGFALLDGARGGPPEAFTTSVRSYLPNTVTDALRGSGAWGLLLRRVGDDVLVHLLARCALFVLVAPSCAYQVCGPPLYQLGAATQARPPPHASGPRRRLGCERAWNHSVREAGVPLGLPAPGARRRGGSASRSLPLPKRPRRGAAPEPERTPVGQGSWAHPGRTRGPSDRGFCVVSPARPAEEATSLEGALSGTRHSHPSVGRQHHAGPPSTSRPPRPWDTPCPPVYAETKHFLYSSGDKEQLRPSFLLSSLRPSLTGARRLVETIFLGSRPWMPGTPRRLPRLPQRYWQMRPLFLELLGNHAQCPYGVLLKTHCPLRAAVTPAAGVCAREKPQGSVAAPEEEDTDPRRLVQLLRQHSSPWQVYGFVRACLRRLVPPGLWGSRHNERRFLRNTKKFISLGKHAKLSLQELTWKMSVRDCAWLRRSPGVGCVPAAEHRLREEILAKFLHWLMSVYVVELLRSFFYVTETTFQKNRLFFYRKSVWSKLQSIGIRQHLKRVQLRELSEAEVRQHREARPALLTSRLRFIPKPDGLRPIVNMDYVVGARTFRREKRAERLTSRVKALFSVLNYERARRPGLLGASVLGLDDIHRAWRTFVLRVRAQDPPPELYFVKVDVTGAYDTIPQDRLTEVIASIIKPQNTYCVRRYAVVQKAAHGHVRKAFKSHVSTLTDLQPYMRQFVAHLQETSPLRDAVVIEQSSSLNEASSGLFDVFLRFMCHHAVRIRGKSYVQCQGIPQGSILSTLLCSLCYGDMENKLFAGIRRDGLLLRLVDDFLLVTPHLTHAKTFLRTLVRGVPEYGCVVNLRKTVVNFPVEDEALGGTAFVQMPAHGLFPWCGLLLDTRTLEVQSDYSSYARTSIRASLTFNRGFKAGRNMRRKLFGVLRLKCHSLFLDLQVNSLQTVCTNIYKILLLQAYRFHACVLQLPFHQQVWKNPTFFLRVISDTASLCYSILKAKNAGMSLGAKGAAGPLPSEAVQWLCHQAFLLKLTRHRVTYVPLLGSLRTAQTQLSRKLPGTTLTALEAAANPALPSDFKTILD
# Method in brief: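 Reporter assay for hTERT transcriptional activity using secreted alkaline phosphatase. About 2 × 10³ cells per well were grown for 24 h at 37 °C, then given fresh medium. Buffer was added to the medium: 2 M diethanolamine, 1 mM MgCl2 and 20 mM L-homoarginine. p-Nitrophenyl phosphate was added to 12 mM final. The rate of absorbance increase was read at 405 nm.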
# UACC-62 = assay: Cytotoxicity against human UACC62 cells assessed as cell growth at 10 uM after 48 hrs by SRB assay; type: functional; conditions: UACC-62, 48 h, read-out: Activity; method in brief: as §2
# SF-539 = assay: Cytotoxicity against human SF539 cells assessed as cell growth at 10 uM after 48 hrs by SRB assay; type: functional; conditions: SF-539, 48 h, read-out: Activity; method in brief: as §1
# SK-MEL-5 = assay: Cytotoxicity against human SK-MEL-5 cells assessed as cell growth at 10 uM after 48 hrs by SRB assay; type: functional; conditions: SK-MEL-5, 48 h, read-out: Activity; method in brief: as §1
# MOLT-4 = assay: Cytotoxicity against human MOLT4 cells assessed as cell growth at 10 uM after 48 hrs by SRB assay; type: functional; conditions: MOLT-4, 48 h, read-out: Activity; method in brief: as §1
# Malme-3M = assay: Cytotoxicity against human MALME-3M cells assessed as cell growth at 10 uM after 48 hrs by SRB assay; type: functional; conditions: read-out: Activity
# KM12 = assay: Cytotoxicity against human KM12 cells assessed as cell growth at 10 uM after 48 hrs by SRB assay; type: functional; conditions: KM12, 48 h, read-out: Activity
# [5] = Cytotoxicity against human OVCAR4 cells assessed as cell growth at 10 uM after 48 hrs by SRB assay; type: functional; conditions: OVCAR-4, 48 h, read-out: Activity; method in brief: as §1
# SR = assay: Cytotoxicity against human SR cells assessed as cell growth at 10 uM after 48 hrs by SRB assay; type: functional; conditions: read-out: Activity; method in brief: as §2
# HCT-15 = assay: Cytotoxicity against human HCT15 cells assessed as cell growth at 10 uM after 48 hrs by SRB assay; type: functional; conditions: HCT-15, 48 h, read-out: Activity
# SF-268 = assay: Cytotoxicity against human SF268 cells assessed as cell growth at 10 uM after 48 hrs by SRB assay; type: functional; conditions: SF-268, 48 h, read-out: Activity; method in brief: as §1
# SK-MEL-2 = assay: Cytotoxicity against human SK-MEL-2 cells assessed as cell growth at 10 uM after 48 hrs by SRB assay; type: functional; conditions: SK-MEL-2, 48 h, read-out: Activity; method in brief: as §1
# HOP-92 = assay: Cytotoxicity against human HOP92 cells assessed as cell growth at 10 uM after 48 hrs by SRB assay; type: functional; conditions: HOP-92, 48 h, read-out: Activity; method in brief: as §3
SMILES,growth at 10 µM (SN12C),growth at 10 µM [1],growth at 10 µM [2],growth at 10 µM (NCI-H460),growth at 10 µM (CCRF-CEM),growth at 10 µM (HL-60(TB)),growth at 10 µM (HCT-116),growth at 10 µM (HCC 2998),growth at 10 µM (IGROV-1),growth at 10 µM (DU-145),growth at 10 µM (U-251),growth at 10 µM (A498),growth at 10 µM (MDA-MB-435),growth at 10 µM (RXF 393),growth at 10 µM (SK-OV-3),growth at 10 µM [3],growth at 10 µM (PC-3),growth at 10 µM (RPMI-8226),Activity [4],growth at 10 µM (UACC-62),further results
O=C1c2ccccc2C(=O)c2c1ccc1nc3n(c21)CCS3,74.9%,80.6%,105%,59.5%,66.8%,78.8%,68.4%,94.8%,62.3%,68.8%,72.5%,73.7%,83.1%,46.5%,87.4%,45.8%,93.9%,71.7%,48%,73.1%,growth at 10 µM (SF-539): 74.1%; growth at 10 µM (SK-MEL-5): 65.9%; growth at 10 µM (MOLT-4): 58.4%; growth at 10 µM (Malme-3M): 87.6%; growth at 10 µM (KM12): 84.9%; growth at 10 µM [5]: 89.3%; growth at 10 µM (SR): 60.6%; growth at 10 µM (HCT-15): 57.1%; growth at 10 µM (SF-268): 56.1%; growth at 10 µM (SK-MEL-2): 99.9%; growth at 10 µM (HOP-92): 88.7%
CCSc1nc2ccc3c(c2[nH]1)C(=O)c1ccccc1C3=O,67.9%,112%,85.4%,38.8%,36.9%,62.6%,68.8%,89.4%,73.4%,64.5%,65%,75.5%,68.4%,99.9%,24.7%,49.2%,53.8%,28.5%,17%,47.6%,growth at 10 µM (SF-539): 58.6%; growth at 10 µM (SK-MEL-5): 63.9%; growth at 10 µM (MOLT-4): 101%; growth at 10 µM (Malme-3M): 63.3%; growth at 10 µM (KM12): 68.3%; growth at 10 µM [5]: 55%; growth at 10 µM (SR): 129%; growth at 10 µM (HCT-15): 32.3%; growth at 10 µM (SF-268): 75.7%; growth at 10 µM (SK-MEL-2): 81.7%; growth at 10 µM (HOP-92): 75.3%
O=C1c2ccccc2C(=O)c2c1ccc1[nH]c(=S)[nH]c21,88%,105%,129%,98.6%,61.9%,97.6%,96.3%,114%,138%,99.3%,88.8%,94.3%,114%,142%,103%,97.8%,78.8%,101%,31%,84.2%,growth at 10 µM (SF-539): 91.3%; growth at 10 µM (SK-MEL-5): 86.7%; growth at 10 µM (MOLT-4): 109%; growth at 10 µM (Malme-3M): 87.5%; growth at 10 µM (KM12): 102%; growth at 10 µM [5]: 91.6%; growth at 10 µM (SR): 125%; growth at 10 µM (HCT-15): 83.8%; growth at 10 µM (SF-268): 90.3%; growth at 10 µM (SK-MEL-2): 134%; growth at 10 µM (HOP-92): 65.5%
CN(C)CCCSc1nc2ccc3c(c2[nH]1)C(=O)c1ccccc1C3=O,37.7%,114%,87.9%,23.2%,8.49%,12.7%,27.6%,72.7%,30.9%,36.4%,74.1%,76.2%,72.2%,38.4%,32.4%,25.5%,36.7%,-13.7%,15%,75.4%,growth at 10 µM (SF-539): 57.5%; growth at 10 µM (SK-MEL-5): 62.5%; growth at 10 µM (MOLT-4): -2.9%; growth at 10 µM (Malme-3M): 88.2%; growth at 10 µM (KM12): 20.4%; growth at 10 µM [5]: 29.7%; growth at 10 µM (SR): 3.09%; growth at 10 µM (HCT-15): 36.3%; growth at 10 µM (SF-268): 53.1%; growth at 10 µM (SK-MEL-2): 80%; growth at 10 µM (HOP-92): 16%
O=C1c2ccccc2C(=O)c2c1ccc1nc(SCCN3CCCC3)[nH]c21,52.9%,92.8%,87.5%,34.1%,-15.4%,37.4%,38.8%,71.5%,23.2%,17.9%,69.1%,71.4%,66.5%,22.3%,55.6%,21.2%,6.9%,-60.2%,36%,81%,growth at 10 µM (SF-539): 62.2%; growth at 10 µM (SK-MEL-5): 78.5%; growth at 10 µM (MOLT-4): 30.9%; growth at 10 µM (Malme-3M): 112%; growth at 10 µM (KM12): 19.6%; growth at 10 µM [5]: 57.2%; growth at 10 µM (SR): 20.2%; growth at 10 µM (HCT-15): 40.4%; growth at 10 µM (SF-268): 42%; growth at 10 µM (SK-MEL-2): 107%; growth at 10 µM (HOP-92): 35.2%
CCCSc1nc2ccc3c(c2[nH]1)C(=O)c1ccccc1C3=O,80.4%,86.3%,99.7%,68.1%,70.8%,74.2%,47.7%,81.9%,53.7%,69.3%,63%,57.3%,77.4%,20.1%,38.9%,24.5%,66.8%,71.8%,33%,51.1%,growth at 10 µM (SF-539): 24%; growth at 10 µM (SK-MEL-5): 78.5%; growth at 10 µM (MOLT-4): 68.1%; growth at 10 µM (Malme-3M): 88.2%; growth at 10 µM (KM12): 55.2%; growth at 10 µM [5]: 42.2%; growth at 10 µM (SR): 71%; growth at 10 µM (HCT-15): 67.7%; growth at 10 µM (SF-268): 47.8%; growth at 10 µM (SK-MEL-2): 79.3%; growth at 10 µM (HOP-92): 17.2%
